# The M2OR odorant receptor database
# Tests used:
# Conditions in all cases: stereoisomer not certain
# UniProt Q8VGC6 = molecular target: T1, UniProt Q8VGC6
# T1 sequence (whole entry): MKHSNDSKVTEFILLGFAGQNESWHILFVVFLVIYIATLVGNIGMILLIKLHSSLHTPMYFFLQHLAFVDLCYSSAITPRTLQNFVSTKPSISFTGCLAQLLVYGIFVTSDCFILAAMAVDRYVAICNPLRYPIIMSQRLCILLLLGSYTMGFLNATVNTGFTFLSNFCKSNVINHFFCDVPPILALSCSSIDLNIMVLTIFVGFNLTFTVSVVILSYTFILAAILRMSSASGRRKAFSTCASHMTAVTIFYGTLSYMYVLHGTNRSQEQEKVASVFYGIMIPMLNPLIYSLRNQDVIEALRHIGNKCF
# Outline: (§1)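 Assay methods differ from source to source, frequently being transient luciferase assays in mammalian cell lines. For each receptor–molecule pair, the label responsive (active) applies when the original authors judged the measured signal statistically different from baseline, and non-responsive (inactive) applies otherwise.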
# UniProt Q8VGD7 = molecular target: T2, UniProt Q8VGD7
# T2 sequence (whole entry): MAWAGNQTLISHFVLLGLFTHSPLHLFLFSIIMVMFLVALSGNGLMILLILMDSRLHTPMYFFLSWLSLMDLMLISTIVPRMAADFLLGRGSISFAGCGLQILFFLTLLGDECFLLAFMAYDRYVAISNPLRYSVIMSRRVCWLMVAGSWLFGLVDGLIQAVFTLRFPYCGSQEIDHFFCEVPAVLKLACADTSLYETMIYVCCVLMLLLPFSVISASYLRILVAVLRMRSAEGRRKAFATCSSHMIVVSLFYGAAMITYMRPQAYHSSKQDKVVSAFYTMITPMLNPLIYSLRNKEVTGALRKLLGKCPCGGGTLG
# Outline: as §1
# UniProt Q8VGH1 = molecular target: T3, UniProt Q8VGH1
# T3 sequence (whole entry): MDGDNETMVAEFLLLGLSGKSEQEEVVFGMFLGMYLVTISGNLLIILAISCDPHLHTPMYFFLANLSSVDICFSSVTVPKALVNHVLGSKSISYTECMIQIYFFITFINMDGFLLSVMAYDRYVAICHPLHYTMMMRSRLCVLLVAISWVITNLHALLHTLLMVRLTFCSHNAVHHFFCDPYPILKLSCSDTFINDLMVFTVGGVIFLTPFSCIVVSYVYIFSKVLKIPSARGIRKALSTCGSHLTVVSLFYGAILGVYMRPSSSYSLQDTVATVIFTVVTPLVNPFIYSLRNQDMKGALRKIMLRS
# Outline: as §1
# UniProt Q8VGJ1 = molecular target: T4, UniProt Q8VGJ1
# T4 sequence (whole entry): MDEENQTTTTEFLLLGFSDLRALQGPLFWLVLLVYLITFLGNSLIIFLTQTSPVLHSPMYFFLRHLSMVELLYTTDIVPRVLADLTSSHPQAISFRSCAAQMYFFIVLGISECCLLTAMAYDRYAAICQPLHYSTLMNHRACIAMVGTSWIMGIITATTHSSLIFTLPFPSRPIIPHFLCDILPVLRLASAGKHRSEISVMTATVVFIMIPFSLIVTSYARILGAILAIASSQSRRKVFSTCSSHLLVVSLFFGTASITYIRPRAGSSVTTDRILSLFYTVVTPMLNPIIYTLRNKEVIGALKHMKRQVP
# Outline: as §1
# UniProt Q8VGJ3 = molecular target: T5, UniProt Q8VGJ3
# T5 sequence (whole entry): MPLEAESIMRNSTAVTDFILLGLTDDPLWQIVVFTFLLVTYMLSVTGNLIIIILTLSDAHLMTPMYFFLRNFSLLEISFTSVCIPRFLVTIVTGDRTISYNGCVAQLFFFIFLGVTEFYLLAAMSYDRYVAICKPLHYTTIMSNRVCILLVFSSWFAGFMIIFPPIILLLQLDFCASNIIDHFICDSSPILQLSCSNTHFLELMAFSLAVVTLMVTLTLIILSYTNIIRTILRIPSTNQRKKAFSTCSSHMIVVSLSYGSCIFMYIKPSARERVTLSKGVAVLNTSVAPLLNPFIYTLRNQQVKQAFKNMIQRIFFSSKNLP
# Outline: as §1
# UniProt Q8VGJ5 = molecular target: T6, UniProt Q8VGJ5
# T6 sequence (whole entry): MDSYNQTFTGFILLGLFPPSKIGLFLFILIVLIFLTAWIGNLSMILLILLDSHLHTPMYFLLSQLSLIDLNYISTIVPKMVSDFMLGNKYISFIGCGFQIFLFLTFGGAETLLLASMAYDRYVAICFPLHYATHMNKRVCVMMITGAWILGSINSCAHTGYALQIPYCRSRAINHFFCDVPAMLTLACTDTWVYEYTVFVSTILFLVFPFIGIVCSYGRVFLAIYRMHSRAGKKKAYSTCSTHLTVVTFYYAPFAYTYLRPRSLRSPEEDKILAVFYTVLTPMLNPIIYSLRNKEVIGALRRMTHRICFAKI
# Outline: as §1
# UniProt Q8VGL0 = molecular target: T7, UniProt Q8VGL0
# T7 sequence (whole entry): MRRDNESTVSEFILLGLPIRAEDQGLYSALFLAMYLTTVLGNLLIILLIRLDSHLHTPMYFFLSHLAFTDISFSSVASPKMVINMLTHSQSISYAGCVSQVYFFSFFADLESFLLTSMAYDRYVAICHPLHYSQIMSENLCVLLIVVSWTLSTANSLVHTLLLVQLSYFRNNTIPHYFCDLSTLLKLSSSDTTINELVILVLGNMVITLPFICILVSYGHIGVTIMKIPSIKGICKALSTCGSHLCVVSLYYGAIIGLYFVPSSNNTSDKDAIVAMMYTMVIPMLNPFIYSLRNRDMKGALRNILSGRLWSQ
# Outline: as §1
# UniProt Q8VGL7 = molecular target: T8, UniProt Q8VGL7
# T8 sequence (whole entry): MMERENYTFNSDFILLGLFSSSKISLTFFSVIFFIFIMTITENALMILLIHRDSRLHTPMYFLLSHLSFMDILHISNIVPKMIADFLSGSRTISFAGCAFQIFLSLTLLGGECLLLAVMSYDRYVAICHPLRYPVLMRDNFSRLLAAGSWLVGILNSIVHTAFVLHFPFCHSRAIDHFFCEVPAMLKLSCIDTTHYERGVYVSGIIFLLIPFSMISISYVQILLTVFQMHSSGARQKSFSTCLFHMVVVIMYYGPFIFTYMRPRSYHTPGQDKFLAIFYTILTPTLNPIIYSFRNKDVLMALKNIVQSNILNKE
# Outline: as §1
# UniProt Q8VGM2 = molecular target: T9, UniProt Q8VGM2
# T9 sequence (whole entry): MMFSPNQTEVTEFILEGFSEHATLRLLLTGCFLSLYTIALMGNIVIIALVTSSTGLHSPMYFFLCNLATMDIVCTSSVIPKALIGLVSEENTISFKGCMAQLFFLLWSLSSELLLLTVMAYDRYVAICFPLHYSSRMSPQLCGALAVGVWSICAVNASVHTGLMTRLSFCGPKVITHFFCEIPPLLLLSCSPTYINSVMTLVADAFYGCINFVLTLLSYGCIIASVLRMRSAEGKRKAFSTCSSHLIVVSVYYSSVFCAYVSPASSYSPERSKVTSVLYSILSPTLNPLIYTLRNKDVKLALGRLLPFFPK
# Outline: as §1
# UniProt Q8VGP6 = molecular target: T10, UniProt Q8VGP6
# T10 sequence (whole entry): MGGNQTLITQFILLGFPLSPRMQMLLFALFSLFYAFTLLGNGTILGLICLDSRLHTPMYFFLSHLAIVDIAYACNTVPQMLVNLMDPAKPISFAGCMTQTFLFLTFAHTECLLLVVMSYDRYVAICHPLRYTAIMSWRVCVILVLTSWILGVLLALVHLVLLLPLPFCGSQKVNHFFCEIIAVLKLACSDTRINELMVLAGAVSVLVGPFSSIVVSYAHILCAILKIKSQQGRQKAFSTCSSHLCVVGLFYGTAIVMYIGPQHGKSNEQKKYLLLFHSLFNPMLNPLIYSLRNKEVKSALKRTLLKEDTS
# Outline: as §1
# UniProt Q8VGQ3 = molecular target: T11, UniProt Q8VGQ3
# T11 sequence (whole entry): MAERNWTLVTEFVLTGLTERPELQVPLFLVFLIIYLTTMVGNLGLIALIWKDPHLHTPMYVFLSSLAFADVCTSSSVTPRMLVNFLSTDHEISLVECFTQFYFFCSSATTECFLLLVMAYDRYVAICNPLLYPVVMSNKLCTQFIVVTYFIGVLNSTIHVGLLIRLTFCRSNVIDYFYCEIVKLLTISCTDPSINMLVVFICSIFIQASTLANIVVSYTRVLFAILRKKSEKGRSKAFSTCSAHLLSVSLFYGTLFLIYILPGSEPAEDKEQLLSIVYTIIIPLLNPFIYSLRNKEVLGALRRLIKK
# Outline: as §1
# UniProt Q8VGT4 = molecular target: T12, UniProt Q8VGT4
# T12 sequence (whole entry): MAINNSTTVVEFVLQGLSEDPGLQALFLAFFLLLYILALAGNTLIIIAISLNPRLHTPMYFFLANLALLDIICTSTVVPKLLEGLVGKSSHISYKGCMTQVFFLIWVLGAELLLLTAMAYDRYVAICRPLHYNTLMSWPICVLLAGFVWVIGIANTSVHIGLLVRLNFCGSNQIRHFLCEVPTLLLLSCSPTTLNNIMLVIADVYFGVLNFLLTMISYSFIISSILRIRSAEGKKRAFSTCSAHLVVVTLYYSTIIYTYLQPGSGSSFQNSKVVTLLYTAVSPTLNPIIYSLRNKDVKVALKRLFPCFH
# Outline: as §1
# UniProt Q8VGU3 = molecular target: T13, UniProt Q8VGU3
# T13 sequence (whole entry): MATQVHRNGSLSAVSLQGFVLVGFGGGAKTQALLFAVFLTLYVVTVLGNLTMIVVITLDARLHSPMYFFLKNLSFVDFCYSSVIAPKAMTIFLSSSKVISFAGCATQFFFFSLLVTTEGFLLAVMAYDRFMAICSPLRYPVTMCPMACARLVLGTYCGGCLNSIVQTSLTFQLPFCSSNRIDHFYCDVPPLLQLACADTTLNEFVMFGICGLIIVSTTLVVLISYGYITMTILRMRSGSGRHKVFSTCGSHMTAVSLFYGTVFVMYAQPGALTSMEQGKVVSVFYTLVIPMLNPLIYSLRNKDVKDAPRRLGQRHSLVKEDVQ
# Outline: as §1
# UniProt Q8VGV1 = molecular target: T14, UniProt Q8VGV1
# T14 sequence (whole entry): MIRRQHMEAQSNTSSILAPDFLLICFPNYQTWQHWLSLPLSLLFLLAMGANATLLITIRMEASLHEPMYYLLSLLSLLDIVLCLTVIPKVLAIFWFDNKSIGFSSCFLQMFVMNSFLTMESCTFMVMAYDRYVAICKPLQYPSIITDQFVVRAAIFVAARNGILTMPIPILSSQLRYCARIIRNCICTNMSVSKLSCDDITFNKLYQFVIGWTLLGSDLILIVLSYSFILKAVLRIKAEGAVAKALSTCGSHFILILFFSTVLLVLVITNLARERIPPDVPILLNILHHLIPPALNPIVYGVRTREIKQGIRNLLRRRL
# Outline: as §1
# UniProt Q8VGV7 = molecular target: T15, UniProt Q8VGV7
# T15 sequence (whole entry): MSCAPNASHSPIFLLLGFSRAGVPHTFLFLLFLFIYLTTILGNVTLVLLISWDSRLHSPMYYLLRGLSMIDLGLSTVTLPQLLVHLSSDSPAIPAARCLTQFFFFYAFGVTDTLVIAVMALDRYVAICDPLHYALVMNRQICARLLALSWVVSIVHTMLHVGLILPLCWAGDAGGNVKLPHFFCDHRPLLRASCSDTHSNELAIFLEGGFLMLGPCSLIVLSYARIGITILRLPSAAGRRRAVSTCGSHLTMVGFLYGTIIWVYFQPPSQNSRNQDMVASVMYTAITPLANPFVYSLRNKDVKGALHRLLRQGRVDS
# Outline: as §1
# UniProt Q8VGX3 = molecular target: T16, UniProt Q8VGX3
# T16 sequence (whole entry): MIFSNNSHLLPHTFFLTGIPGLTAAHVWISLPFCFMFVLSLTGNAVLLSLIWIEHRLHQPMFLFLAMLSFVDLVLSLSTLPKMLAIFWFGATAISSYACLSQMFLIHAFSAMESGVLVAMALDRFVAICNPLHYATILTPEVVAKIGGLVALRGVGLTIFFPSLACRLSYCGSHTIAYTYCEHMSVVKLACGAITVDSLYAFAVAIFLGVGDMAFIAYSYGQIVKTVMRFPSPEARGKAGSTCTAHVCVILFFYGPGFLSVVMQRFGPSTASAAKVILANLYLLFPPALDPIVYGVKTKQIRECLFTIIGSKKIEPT
# Outline: as §1
# UniProt Q8VGX5 = molecular target: T17, UniProt Q8VGX5
# T17 sequence (whole entry): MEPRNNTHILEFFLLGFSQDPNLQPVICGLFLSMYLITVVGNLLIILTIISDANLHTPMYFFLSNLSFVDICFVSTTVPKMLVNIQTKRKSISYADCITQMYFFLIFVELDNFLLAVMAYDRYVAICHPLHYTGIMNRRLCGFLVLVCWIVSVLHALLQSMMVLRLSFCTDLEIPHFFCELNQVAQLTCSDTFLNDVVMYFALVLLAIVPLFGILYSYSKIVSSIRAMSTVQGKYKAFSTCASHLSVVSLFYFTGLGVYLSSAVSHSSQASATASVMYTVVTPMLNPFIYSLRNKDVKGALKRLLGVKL
# Outline: as §1
Structure (SMILES),odorant receptor agonist call (UniProt Q8VGC6),odorant receptor agonist call (UniProt Q8VGD7),odorant receptor agonist call (UniProt Q8VGH1),odorant receptor agonist call (UniProt Q8VGJ1),odorant receptor agonist call (UniProt Q8VGJ3),odorant receptor agonist call (UniProt Q8VGJ5),odorant receptor agonist call (UniProt Q8VGL0),odorant receptor agonist call (UniProt Q8VGL7),odorant receptor agonist call (UniProt Q8VGM2),odorant receptor agonist call (UniProt Q8VGP6),odorant receptor agonist call (UniProt Q8VGQ3),odorant receptor agonist call (UniProt Q8VGT4),odorant receptor agonist call (UniProt Q8VGU3),odorant receptor agonist call (UniProt Q8VGV1),odorant receptor agonist call (UniProt Q8VGV7),odorant receptor agonist call (UniProt Q8VGX3),odorant receptor agonist call (UniProt Q8VGX5)
O=C(c1ccccc1)c1ccccc1,inactive,inactive,inactive,active,inactive,inactive,inactive,inactive,inactive,inactive,inactive,inactive,inactive,inactive,inactive,inactive,inactive
CCCCOC(=O)C(C)OC(=O)CCC (stereo not given),inactive,inactive,inactive,inactive,–,inactive,inactive,inactive,inactive,inactive,inactive,inactive,–,inactive,–,–,inactive
